Reference: ChEMBL document CHEMBL2203049, “Novel retinoic acid 4-hydroxylase (CYP26) inhibitors based on a 3-(1H-imidazol- and triazol-1-yl)-2,2-dimethyl-3-(4-(phenylamino)phenyl)propyl scaffold” (Bioorg Med Chem, 2012)
One block for each compound: values may come before it.

Experiments:
[1] = target: T1, Cytochrome P450 26A1 (Homo sapiens, UniProt O43174); test: Inhibition of CYP26A1 in human MCF7 cell microsomes using [3H]ATRA as substrate after 1 hr by scintillation counter analysis; set-up: species or system Microsome
T1 sequence (O43174 whole entry): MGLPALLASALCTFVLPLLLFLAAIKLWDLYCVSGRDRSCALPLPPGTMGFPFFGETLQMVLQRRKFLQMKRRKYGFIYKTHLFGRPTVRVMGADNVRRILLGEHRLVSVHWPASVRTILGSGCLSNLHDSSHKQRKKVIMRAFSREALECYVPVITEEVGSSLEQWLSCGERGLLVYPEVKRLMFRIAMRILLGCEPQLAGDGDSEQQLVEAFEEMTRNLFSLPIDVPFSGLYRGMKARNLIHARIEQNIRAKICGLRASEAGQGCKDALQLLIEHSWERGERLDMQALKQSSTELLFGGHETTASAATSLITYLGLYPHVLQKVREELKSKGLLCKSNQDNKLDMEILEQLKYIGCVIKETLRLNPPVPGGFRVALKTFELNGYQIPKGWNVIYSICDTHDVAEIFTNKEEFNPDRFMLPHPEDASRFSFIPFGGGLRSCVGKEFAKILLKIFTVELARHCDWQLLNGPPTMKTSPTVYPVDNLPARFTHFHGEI
Outline: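 MCF-7 cells (RPMI 1640, 10% FCS, 2 mM L-glutamine, 37 °C, 5% CO₂) pretreated 24 h with 1 µM RA to induce CYP26; microsomes by differential centrifugation, activity normalised by cytochrome c reductase. 50 µg microsomal protein, 2 mM NADPH, 10 nM ATRA plus 0.1 µCi ³H-ATRA, pH 7.4 Tris/KCl/MgCl₂/BSA, inhibitor 1–1000 nM, 1 h 37 °C; acetonitrile quench, C18 HPLC, flow scintillation; inhibition from metabolite peak area fraction versus no-inhibitor control.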

[2] = target: Cytochrome P450 2C19 (Homo sapiens, UniProt P33261); test: Inhibition of CYP2C19 in human liver microsomes; format: ADME, Microsome
Chain of Cytochrome P450 2C19 (P33261 whole entry): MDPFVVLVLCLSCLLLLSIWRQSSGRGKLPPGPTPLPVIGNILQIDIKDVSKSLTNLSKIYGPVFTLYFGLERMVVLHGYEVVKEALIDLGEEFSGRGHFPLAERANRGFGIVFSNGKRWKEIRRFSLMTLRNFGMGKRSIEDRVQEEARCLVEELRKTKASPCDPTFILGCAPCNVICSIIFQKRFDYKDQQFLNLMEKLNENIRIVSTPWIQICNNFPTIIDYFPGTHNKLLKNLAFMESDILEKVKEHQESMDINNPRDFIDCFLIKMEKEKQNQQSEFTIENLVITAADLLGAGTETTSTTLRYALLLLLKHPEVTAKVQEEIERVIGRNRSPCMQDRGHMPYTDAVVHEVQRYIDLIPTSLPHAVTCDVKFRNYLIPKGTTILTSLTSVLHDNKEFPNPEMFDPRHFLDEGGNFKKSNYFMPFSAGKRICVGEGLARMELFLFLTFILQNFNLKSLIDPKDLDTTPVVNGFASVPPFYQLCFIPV

[3] = target: CYP3A4 (Homo sapiens, UniProt P08684); test: Inhibition of CYP3A4 in human liver microsomes at 0.4 uM; format: ADME, Microsome
Chain of CYP3A4 (P08684 whole entry): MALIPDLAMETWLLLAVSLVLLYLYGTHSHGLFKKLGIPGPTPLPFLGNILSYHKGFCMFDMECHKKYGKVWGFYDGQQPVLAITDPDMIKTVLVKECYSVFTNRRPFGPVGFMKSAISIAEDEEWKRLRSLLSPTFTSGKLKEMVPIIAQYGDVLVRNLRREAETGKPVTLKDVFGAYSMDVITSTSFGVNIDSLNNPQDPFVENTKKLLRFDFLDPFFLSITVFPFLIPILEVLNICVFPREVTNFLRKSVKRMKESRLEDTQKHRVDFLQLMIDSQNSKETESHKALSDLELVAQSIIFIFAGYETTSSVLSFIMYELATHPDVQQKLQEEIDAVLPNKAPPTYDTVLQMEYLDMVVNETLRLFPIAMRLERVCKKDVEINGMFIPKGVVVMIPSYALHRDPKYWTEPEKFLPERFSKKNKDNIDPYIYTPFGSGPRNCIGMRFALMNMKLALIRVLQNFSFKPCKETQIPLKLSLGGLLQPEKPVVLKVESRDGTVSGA

[4] = target: CYP2C19 (Homo sapiens, UniProt P33261); test: Inhibition of CYP2C19 in human liver microsomes at 0.4 uM; format: ADME, Microsome
Chain of CYP2C19 (P33261 whole entry): as the sequence (P33261 whole entry) above

[5] = target: Cytochrome P450 2D6 (Homo sapiens, UniProt P10635); test: Inhibition of CYP2D6 in human liver microsomes; format: ADME, Microsome
Chain of Cytochrome P450 2D6 (P10635 whole entry): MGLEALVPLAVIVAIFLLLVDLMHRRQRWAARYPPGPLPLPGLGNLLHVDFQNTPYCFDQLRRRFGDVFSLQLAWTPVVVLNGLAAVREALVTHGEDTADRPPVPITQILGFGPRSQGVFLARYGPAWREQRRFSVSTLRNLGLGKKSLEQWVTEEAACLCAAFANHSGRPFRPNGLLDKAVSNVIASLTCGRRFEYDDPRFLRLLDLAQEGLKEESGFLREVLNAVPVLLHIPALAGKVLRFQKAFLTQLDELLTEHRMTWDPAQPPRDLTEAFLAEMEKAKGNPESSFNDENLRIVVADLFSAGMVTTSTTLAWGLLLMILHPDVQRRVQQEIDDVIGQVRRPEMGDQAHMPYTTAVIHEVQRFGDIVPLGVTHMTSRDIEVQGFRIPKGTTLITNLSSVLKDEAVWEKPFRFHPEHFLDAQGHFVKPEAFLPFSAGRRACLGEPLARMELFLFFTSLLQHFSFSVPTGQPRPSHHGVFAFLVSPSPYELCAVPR

[6] = Selectivity ratio of IC50 for CYP2D6 in human liver microsomes to IC50 for CYP26A1 in human MCF7 cell microsomes
[7] = target: T2, CYP1A2 (Homo sapiens, UniProt P05177); test: Inhibition of CYP1A2 in human liver microsomes at 0.4 uM; format: ADME, Microsome
T2 sequence (P05177 whole entry): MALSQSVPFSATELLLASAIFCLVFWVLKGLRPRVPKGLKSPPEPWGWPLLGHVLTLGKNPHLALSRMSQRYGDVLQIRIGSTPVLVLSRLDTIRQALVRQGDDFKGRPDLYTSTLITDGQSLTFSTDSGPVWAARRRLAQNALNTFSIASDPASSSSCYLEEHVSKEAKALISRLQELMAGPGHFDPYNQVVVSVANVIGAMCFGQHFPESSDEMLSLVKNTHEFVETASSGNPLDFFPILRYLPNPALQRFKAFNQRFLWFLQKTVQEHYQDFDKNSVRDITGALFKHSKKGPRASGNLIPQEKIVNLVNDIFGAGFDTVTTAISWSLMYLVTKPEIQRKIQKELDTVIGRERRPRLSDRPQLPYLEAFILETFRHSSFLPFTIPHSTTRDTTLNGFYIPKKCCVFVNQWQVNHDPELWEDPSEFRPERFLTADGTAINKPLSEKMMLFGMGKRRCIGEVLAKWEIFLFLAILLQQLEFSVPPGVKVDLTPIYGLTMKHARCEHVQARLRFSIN

[8] = Selectivity ratio of IC50 for CYP2C9 in human liver microsomes to IC50 for CYP26A1 in human MCF7 cell microsomes
[9] = target: Cytochrome P450 3A4 (Homo sapiens, UniProt P08684); test: Inhibition of CYP3A4 in human liver microsomes; format: ADME, Microsome
Chain of Cytochrome P450 3A4 (P08684 whole entry): as the sequence (P08684 whole entry) above

[10] = target: Cytochrome P450 2C9 (Homo sapiens, UniProt P11712); test: Inhibition of CYP2C9 in human liver microsomes; format: ADME, Microsome
Chain of Cytochrome P450 2C9 (P11712 whole entry): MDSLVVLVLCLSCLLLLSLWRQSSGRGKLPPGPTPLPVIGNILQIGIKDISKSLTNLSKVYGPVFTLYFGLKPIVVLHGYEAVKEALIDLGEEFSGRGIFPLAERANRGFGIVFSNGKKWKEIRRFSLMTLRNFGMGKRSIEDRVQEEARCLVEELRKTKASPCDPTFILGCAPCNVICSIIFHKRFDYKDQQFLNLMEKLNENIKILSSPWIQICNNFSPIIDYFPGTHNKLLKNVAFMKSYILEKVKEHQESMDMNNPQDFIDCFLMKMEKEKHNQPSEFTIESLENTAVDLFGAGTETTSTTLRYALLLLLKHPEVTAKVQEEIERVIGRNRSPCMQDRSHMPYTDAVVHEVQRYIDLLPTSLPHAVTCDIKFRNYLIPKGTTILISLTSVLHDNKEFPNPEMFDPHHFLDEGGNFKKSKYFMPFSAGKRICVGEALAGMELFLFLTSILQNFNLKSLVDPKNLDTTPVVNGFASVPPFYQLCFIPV

[11] = target: CYP2C9 (Homo sapiens, UniProt P11712); test: Inhibition of CYP2C9 in human liver microsomes at 0.4 uM; format: ADME, Microsome
Chain of CYP2C9 (P11712 whole entry): as above

[12] = Selectivity ratio of IC50 for CYP1A2 in human liver microsomes to IC50 for CYP26A1 in human MCF7 cell microsomes
[13] = target: T3, Cytochrome P450 1A2 (Homo sapiens, UniProt P05177); test: Inhibition of CYP1A2 in human liver microsomes; format: ADME, Microsome
T3 sequence (P05177 whole entry): T2 sequence (P05177 whole entry)

[14] = target: CYP2D6 (Homo sapiens, UniProt P10635); test: Inhibition of CYP2D6 in human liver microsomes at 0.4 uM; format: ADME, Microsome
Chain of CYP2D6 (P10635 whole entry): as the sequence (P10635 whole entry) above

[15] = Selectivity ratio of IC50 for CYP3A4 in human liver microsomes to IC50 for CYP26A1 in human MCF7 cell microsomes

Structure (SMILES): CNC(=O)C(C)(C)C(c1ccc(Nc2ccccc2)cc1)n1cncn1 (stereo not drawn)
IC50 [1]: 1000 nM

Structure (SMILES): CCNC(=O)C(C)(C)C(c1ccc(Nc2ccccc2)cc1)n1ccnc1 (stereo not drawn)
IC50 [1]: 250 nM

Structure (SMILES): COC(=O)C(C)(C)C(c1ccc(Nc2ccc(C(C)=O)cc2)cc1)n1cncn1 (stereo not drawn)
IC50 [1]: 95 nM

Structure (SMILES): CC(C)(C(=O)O)C(c1ccc(Nc2ccccc2)cc1)n1ccnc1 (stereo not drawn)
IC50 [1]: > 1000 nM

Structure (SMILES): C[C@H]([C@@H](c1ccc(Nc2nc3ccccc3s2)cc1)n1cncn1)N(C)C
inhibition at 0.4 µM [3]: 83% | inhibition at 0.4 µM [4]: 17% | inhibition at 0.4 µM [7]: 6% | inhibition at 0.4 µM [11]: 3% | inhibition at 0.4 µM [14]: 27%

Further lines, with some results ahead:

IC50 [1]: 200 nM
Structure (SMILES): CNC(=O)C(C)(C)C(c1ccc(Nc2ccccc2)cc1)n1ccnc1 (stereo not drawn)

IC50 [1]: > 1000 nM
Structure (SMILES): CNC(=O)C(C)(C)C(c1ccc(Nc2ccc(OC)cc2)cc1)n1ccnc1 (stereo not drawn)

IC50 [1]: 1000 nM
Structure (SMILES): CNC(=O)C(C)(C)C(c1ccc(Nc2ccc(Cl)cc2)cc1)n1ccnc1 (stereo not drawn)

IC50 [1]: 85 nM
Structure (SMILES): CC(C)(C(=O)O)C(c1ccc(Nc2ccc(C(=O)O)cc2)cc1)n1cncn1 (stereo not drawn)

IC50 [2]: 4200 nM | inhibition at 0.4 µM [3]: 47% | inhibition at 0.4 µM [4]: 19% | IC50 [5]: 1300 nM | inhibition at 0.4 µM [7]: 10% | IC50 [9]: 200 nM | IC50 [1]: 13 nM | IC50 [10]: 9100 nM | inhibition at 0.4 µM [11]: 19% | IC50 [13]: 8500 nM | inhibition at 0.4 µM [14]: 13%
Structure (SMILES): COC(=O)C(C)(C)C(c1ccc(Nc2ccccc2)cc1)n1cncn1 (stereo not drawn)
Ratio IC50 [6]: >100 | Ratio IC50 [8]: >100 | Ratio IC50 [12]: >100 | Ratio IC50 [15]: 15
